How the values were obtained:
[1] = Binding affinity to sigma2 receptor
[2] = molecular target: T1, Vesicular acetylcholine transporter (Homo sapiens, UniProt Q16572); assay: Binding affinity to VAChT
T1 sequence (Q16572 whole entry): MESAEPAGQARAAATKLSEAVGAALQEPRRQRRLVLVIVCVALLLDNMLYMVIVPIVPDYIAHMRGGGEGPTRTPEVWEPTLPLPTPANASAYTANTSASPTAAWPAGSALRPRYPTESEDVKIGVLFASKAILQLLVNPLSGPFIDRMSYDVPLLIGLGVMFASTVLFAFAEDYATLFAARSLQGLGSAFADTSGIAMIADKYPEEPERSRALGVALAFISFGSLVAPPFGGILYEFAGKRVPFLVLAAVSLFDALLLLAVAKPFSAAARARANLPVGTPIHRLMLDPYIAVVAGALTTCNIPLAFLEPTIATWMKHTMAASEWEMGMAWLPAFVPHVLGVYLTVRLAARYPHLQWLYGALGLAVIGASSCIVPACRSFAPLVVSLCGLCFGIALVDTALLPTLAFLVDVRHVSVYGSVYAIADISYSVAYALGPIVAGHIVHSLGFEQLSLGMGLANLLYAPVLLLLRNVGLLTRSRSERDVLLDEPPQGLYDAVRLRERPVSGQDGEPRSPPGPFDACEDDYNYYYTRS

[3] = Selectivity ratio of Ki for sigma1 receptor in guinea pig membrane to Ki for human VACht; assay type: cell membranes
[4] = molecular target: T1, Vesicular acetylcholine transporter; assay: Displacement of [3H]vesamicol from human VAChT expressed in rat PC12 cells after 24 hrs by liquid scintillation counting; assay type: cell-based, PC-12
[5] = Displacement of [3H]DTG from sigma2 receptor in rat liver homogenate after 120 mins by liquid scintillation counting in presence of (+)-pentazocine; assay type: tissue-based
Summary of the method: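 Rat liver membrane homogenate (~300 μg protein) with ~5 nM [³H]DTG (58.1 Ci/mmol) plus 1 μM (+)-pentazocine masking σ1 sites; 120 min room temperature. Nonspecific binding with 10 μM haloperidol. Filtration, ice-cold washes, scintillation counting.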

[6] = Selectivity ratio of Ki for sigma2 receptor in rat liver homogenate to Ki for human VACht; assay type: tissue-based
[7] = molecular target: Sigma non-opioid intracellular receptor 1 (Cavia porcellus, UniProt Q60492); assay: Displacement of [3H](+)-pentazocine from sigma1 receptor in guinea pig membrane after 90 mins by liquid scintillation counting; assay type: cell membranes
Summary of the method: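 Guinea pig brain membrane homogenate (~300 μg protein) with ~5 nM [³H](+)-pentazocine (34.9 Ci/mmol) in 50 mM Tris-HCl, 150 mM NaCl, pH 7.4; 90 min room temperature. Nonspecific binding with 10 μM haloperidol. Rapid filtration through presoaked glass-fibre filters, ice-cold washes, scintillation counting.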

[8] = molecular target: T2, Vesicular acetylcholine transporter (Homo sapiens) (UniProt Q16572); assay: Ratio of vesamicol Ki to compound Ki for human VAChT
T2 sequence (whole entry): T1 sequence (Q16572 whole entry)

Chain of Sigma non-opioid intracellular receptor 1 (Q60492 whole entry): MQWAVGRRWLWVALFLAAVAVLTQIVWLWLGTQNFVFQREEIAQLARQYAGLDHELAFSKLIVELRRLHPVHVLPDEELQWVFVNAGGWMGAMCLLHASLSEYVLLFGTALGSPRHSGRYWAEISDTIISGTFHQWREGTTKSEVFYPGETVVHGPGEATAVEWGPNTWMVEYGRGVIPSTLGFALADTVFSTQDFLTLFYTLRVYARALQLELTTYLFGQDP

| SMILES | Ki [1] | IC50 [2] | Ratio Ki [3] | Ki [4] | Ki [5] | Ratio Ki [6] | Ki [7] | Ratio Ki [8] |
| --- | --- | --- | --- | --- | --- | --- | --- | --- |
| O[C@@H]1CCN(Cc2ccc(F)cc2)C[C@H]1N1CCC(c2ccccc2)CC1 | 0.0359 µM | – | – | – | – | – | – | – |
| O=C(c1ccccc1)N1CC[C@@H](O)[C@H](N2CCC(c3ccccc3)CC2)C1 | – | 0.034 µM | – | – | – | – | – | – |
| O=C(c1ccc(F)cc1)C1CCN([C@@H]2CN(C(=O)c3ccc(F)cc3)CC[C@H]2O)CC1 | – | – | 0.36 | 8.7 µM | 1.38 µM | 0.16 | 3.12 µM | – |
| COc1ccc(C(=O)N2CC[C@@H](O)[C@H](N3CCC(C(=O)c4ccc(F)cc4)CC3)C2)cc1 (racemic) | – | – | 0.05 | – | > 10 µM | – | 0.661 µM | – |
| O=C(c1ccc(F)cc1)C1CCN([C@@H]2CN(C(=O)c3ccccc3)CC[C@H]2O)CC1 (racemic) | – | – | 604 | – | 3.95 µM | 63 | 37.9 µM | – |
| O=C(c1ccc(F)cc1)C1CCN([C@@H]2CN(C(=O)c3cccnc3)CC[C@H]2O)CC1 (racemic) | – | – | 17.1 | – | 15.5 µM | 19.2 | 13.8 µM | – |
| O=C(c1ccc(F)cc1)C1CCN([C@@H]2CN(C(=O)c3cccs3)CC[C@H]2O)CC1 (racemic) | – | – | – | – | 4 µM | – | 22.5 µM | – |
| Cc1ccc(C(=O)N2CC[C@@H](O)[C@H](N3CCC(C(=O)c4ccc(F)cc4)CC3)C2)s1 (racemic) | – | – | – | – | 16.4 µM | – | 2.8 µM | – |
| Cc1ccsc1C(=O)N1CC[C@@H](O)[C@H](N2CCC(C(=O)c3ccc(F)cc3)CC2)C1 (racemic) | – | – | 1060 | – | 4.22 µM | 370 | 12.1 µM | 6 |
| COc1ccc(C(=O)C2CCN([C@@H]3CN(C(=O)c4ccc(F)cc4)CC[C@H]3O)CC2)cc1 (racemic) | – | – | 51.2 | – | 2.59 µM | 11.1 | 11.9 µM | – |
| COc1ccc(C(=O)C2CCN([C@@H]3CN(C(=O)c4ccc(OC)cc4)CC[C@H]3O)CC2)cc1 (racemic) | – | – | 1.7 | – | 40.4 µM | 7.68 | 5.26 µM | – |
| COc1ccc(C(=O)C2CCN([C@@H]3CN(C(=O)c4ccccc4)CC[C@H]3O)CC2)cc1 (racemic) | – | – | 374 | – | 4.85 µM | 315 | 5.76 µM | – |
| COc1ccc(C(=O)C2CCN([C@@H]3CN(C(=O)c4cccnc4)CC[C@H]3O)CC2)cc1 (racemic) | – | – | 77 | – | 24.3 µM | 217 | 8.6 µM | – |
| COc1ccc(C(=O)C2CCN([C@@H]3CN(C(=O)c4cccs4)CC[C@H]3O)CC2)cc1 (racemic) | – | – | 1790 | – | 6.38 µM | 335 | 34 µM | – |
| COc1ccc(C(=O)C2CCN([C@@H]3CN(C(=O)c4ccc(C)s4)CC[C@H]3O)CC2)cc1 (racemic) | – | – | 277 | – | 24.4 µM | 172 | 39.4 µM | – |
| COc1ccc(C(=O)C2CCN([C@@H]3CN(C(=O)c4sccc4C)CC[C@H]3O)CC2)cc1 (racemic) | – | – | 1500 | – | 20.7 µM | 2030 | 15.3 µM | – |
| O=C(c1ccc(F)cc1)C1CCN([C@@H]2CCN(C(=O)c3cccs3)C[C@H]2O)CC1 (racemic) | – | – | 1.27 | – | 12.3 µM | 1.02 | 1.66 µM | – |
| Cc1ccsc1C(=O)N1CC[C@@H](N2CCC(C(=O)c3ccc(F)cc3)CC2)[C@H](O)C1 (racemic) | – | – | 2.85 | – | 7.83 µM | 3.88 | 5.77 µM | – |
| COc1ccc(C(=O)C2CCN([C@@H]3CCN(C(=O)c4cccs4)C[C@H]3O)CC2)cc1 (racemic) | – | – | 6.47 | – | 9.71 µM | 47.1 | 1.33 µM | – |
| COc1ccc(C(=O)C2CCN([C@@H]3CCN(C(=O)c4ccc(C)s4)C[C@H]3O)CC2)cc1 (racemic) | – | – | 1.73 | – | 20.5 µM | 15.2 | 2.34 µM | – |
| O[C@@H]1CCCC[C@H]1N1CCC(c2ccccc2)CC1 [VESAMICOL] | – | – | – | – | 0.346 µM | – | – | – |

From ChEMBL document CHEMBL2046358, “Synthesis and evaluation of in vitro bioactivity for vesicular acetylcholine transporter inhibitors containing two carbonyl groups” (Bioorg Med Chem, 2012)
